Data published in ChEMBL document CHEMBL2375304, “Synthesis and anticancer activity of novel 2-pyridyl hexahyrocyclooctathieno[2,3-d]pyrimidine derivatives” (2013).

Assays:
Type in all cases: functional
[1] = system: MDA-MB-231; assay: Growth inhibition of human MDA-MB-231 cells after 48 hrs by Sulforhodamine B assay; conditions: MDA-MB-231, 48 h
How it was run: (§1)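 Five-concentration SRB assay using 10-fold or ½-log serial dilutions from a DMSO stock. Exposure is 48 h at 37 °C in 5% CO2 after 24 h preincubation. TCA fixation is followed by SRB staining and a reading at 515 nm. Percentage growth is computed from time-zero, control and treated absorbances. GI50 is the concentration where [(Ti−Tz)/(C−Tz)]×100 = 50, read from the plot against log concentration.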

[2] = system: UO-31; assay: Growth inhibition of human UO31 cells after 48 hrs by Sulforhodamine B assay; conditions: UO-31, 48 h
How it was run: (§2)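 Five-concentration stage in the […]-cell-line panel, using 10-fold or ½-log serial dilutions made from a DMSO stock (400-fold). Cells were preincubated 24 h at 37 °C, then drug-exposed 48 h. A time-zero plate was fixed with TCA at dosing, adherent cells were fixed with cold TCA (10% final), and protein was stained with SRB, absorbance 515 nm. GI50 was where [(Ti−Tz)/(C−Tz)]×100 = 50, from the percent growth vs log concentration plot, expressed as log10 GI50.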

[3] = system: SN12C; assay: Growth inhibition of human SN12C cells after 48 hrs by Sulforhodamine B assay
How it was run: (§3)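 Cells were preincubated 24 h at 37 °C, 5% CO2, and a time-zero plate was TCA-fixed. Five concentrations were made by serial dilution from a DMSO stock (400-fold the top concentration) and incubated 48 h. Adherent cells were fixed with 10% final TCA and suspension cells with 16%. Plates were stained with 0.4% SRB and read at 515 nm. GI50 is the concentration giving 50% reduction in net protein increase versus control.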

[4] = system: ACHN; assay: Growth inhibition of human ACHN cells after 48 hrs by Sulforhodamine B assay; how it was run: as §1
[5] = system: UACC-62; assay: Growth inhibition of human UACC62 cells after 48 hrs by Sulforhodamine B assay; conditions: UACC-62, 48 h; how it was run: as §2
[6] = system: UACC-257; assay: Growth inhibition of human UACC257 cells after 48 hrs by Sulforhodamine B assay; conditions: UACC-257, 48 h; how it was run: as §2
[7] = system: SK-MEL-28; assay: Growth inhibition of human SK-MEL-28 cells after 48 hrs by Sulforhodamine B assay; conditions: SK-MEL-28, 48 h; how it was run: as §3
[8] = system: MDA-MB-435; assay: Growth inhibition of human MDA-MB-435 cells after 48 hrs by Sulforhodamine B assay; conditions: MDA-MB-435, 48 h; how it was run: as §1
[9] = system: M14; assay: Growth inhibition of human M14 cells after 48 hrs by Sulforhodamine B assay; conditions: M14, 48 h; how it was run: as §1
[10] = system: LOX IMVI; assay: Growth inhibition of human LOXIMVI cells after 48 hrs by Sulforhodamine B assay; how it was run: as §1
[11] = system: SF-268; assay: Growth inhibition of human SF268 cells after 48 hrs by Sulforhodamine B assay; conditions: SF-268, 48 h; how it was run: as §3
[12] = system: KM12; assay: Growth inhibition of human KM12 cells after 48 hrs by Sulforhodamine B assay; conditions: KM12, 48 h; how it was run: as §1
[13] = system: COLO 205; assay: Growth inhibition of human COLO205 cells after 48 hrs by Sulforhodamine B assay; conditions: COLO 205, 48 h; how it was run: as §1
[14] = system: NCI-H522; assay: Growth inhibition of human NCI-H522 cells after 48 hrs by Sulforhodamine B assay; conditions: NCI-H522, 48 h; how it was run: as §3
[15] = system: HOP-62; assay: Growth inhibition of human HOP62 cells after 48 hrs by Sulforhodamine B assay; conditions: HOP-62, 48 h; how it was run: as §1
[16] = system: K562; assay: Growth inhibition of human K562 cells after 48 hrs by Sulforhodamine B assay; conditions: K562, 48 h; how it was run: as §1
[17] = system: LOX IMVI; assay: Growth inhibition of human LOXIMVI cells at 10^-5 M after 48 hrs by Sulforhodamine B assay relative to control; conditions: read-out: GI
How it was run: (§4)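 Single-dose screen at 10⁻⁵ M. Cells are preincubated 24 h at 37 °C in 5% CO2, then exposed to the compound, diluted from a DMSO stock into medium with gentamicin, for 48 h. Adherent cells are fixed with cold TCA (final 10%) and suspension cells with TCA (final 16%). Cells are stained with 0.4% SRB in 1% acetic acid and bound dye is read at 515 nm. Percent growth inhibition is taken against control wells and time-zero plates.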

[18] = system: SW-620; assay: Growth inhibition of human SW620 cells at 10^-5 M after 48 hrs by Sulforhodamine B assay relative to control; conditions: SW-620, 48 h, read-out: GI
How it was run: (§5)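 Single-dose primary screen at 10⁻⁵ M across 49 lines. Cells were plated 24 h beforehand, with a TCA-fixed time-zero plate, then exposed 48 h at 37 °C, 5% CO2. Cells were fixed with cold TCA, stained with SRB and read at 515 nm. Percent growth was calculated against time-zero and untreated-control absorbances.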

[19] = system: HCT-116; assay: Growth inhibition of human HCT116 cells at 10^-5 M after 48 hrs by Sulforhodamine B assay relative to control; conditions: HCT-116, 48 h, read-out: GI; how it was run: as §4
[20] = system: NCI-H322M; assay: Growth inhibition of human NCI-H322M cells at 10^-5 M after 48 hrs by Sulforhodamine B assay relative to control; conditions: read-out: GI; how it was run: as §5
[21] = system: NCI-H23; assay: Growth inhibition of human NCI-H23 cells at 10^-5 M after 48 hrs by Sulforhodamine B assay relative to control; conditions: NCI-H23, 48 h, read-out: GI; how it was run: as §5
[22] = system: RPMI-8226; assay: Growth inhibition of human RPMI8226 cells at 10^-5 M after 48 hrs by Sulforhodamine B assay relative to control; conditions: RPMI-8226, 48 h, read-out: GI; how it was run: as §5
[23] = system: T47D; assay: Growth inhibition of human T47D cells at 10^-5 M after 48 hrs by Sulforhodamine B assay relative to control; conditions: read-out: GI
How it was run: (§6)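 Single-dose stage: compound tested at 10⁻⁵ M in the 49-cell-line panel. Cells grew 24 h at 37 °C, 5% CO₂ before drug addition. Drug stock was in DMSO at 400-fold, diluted in medium with gentamicin. After 48 h exposure, adherent cells were fixed with cold TCA (10% final) and stained with 0.4% SRB in 1% acetic acid. Dye was solubilized in 10 mM Tris, read at 515 nm. Growth percentage was taken relative to untreated control and time-zero plates.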

[24] = system: MDA-MB-231; assay: Growth inhibition of human MDA-MB-231 cells at 10^-5 M after 48 hrs by Sulforhodamine B assay relative to control; conditions: MDA-MB-231, 48 h, read-out: GI; how it was run: as §4
[25] = system: DU-145; assay: Growth inhibition of human DU145 cells at 10^-5 M after 48 hrs by Sulforhodamine B assay relative to control; conditions: DU-145, 48 h, read-out: GI; how it was run: as §4
[26] = system: UO-31; assay: Growth inhibition of human UO31 cells at 10^-5 M after 48 hrs by Sulforhodamine B assay relative to control; conditions: UO-31, 48 h, read-out: GI; how it was run: as §6
[27] = system: 786-0; assay: Growth inhibition of human 786-0 cells at 10^-5 M after 48 hrs by Sulforhodamine B assay relative to control; conditions: 786-0, 48 h, read-out: GI; how it was run: as §4
[28] = system: SK-OV-3; assay: Growth inhibition of human SKOV3 cells at 10^-5 M after 48 hrs by Sulforhodamine B assay relative to control; conditions: SK-OV-3, 48 h, read-out: GI; how it was run: as §5

Row | SMILES | GI50 [1] [µM] | GI50 [2] [µM] | GI50 [3] [µM] | GI50 [4] [µM] | GI50 [5] [µM] | GI50 [6] [µM] | GI50 [7] [µM] | GI50 [8] [µM] | inhibition of growth at 10 µM [17] [%] | inhibition of growth at 10 µM [18] [%] | inhibition of growth at 10 µM [19] [%] | inhibition of growth at 10 µM [20] [%] | inhibition of growth at 10 µM [21] [%] | inhibition of growth at 10 µM [22] [%] | inhibition of growth at 10 µM [23] [%] | inhibition of growth at 10 µM [24] [%] | inhibition of growth at 10 µM [25] [%] | inhibition of growth at 10 µM [26] [%] | inhibition of growth at 10 µM [27] [%] | inhibition of growth at 10 µM [28] [%] | also measured
1 | O=c1[nH]c(-c2ccncc2)nc2sc3c(c12)CCCCCC3 | > 100 | > 100 | > 100 | > 100 | > 100 | > 100 | > 100 | > 100 |  |  |  |  |  |  |  |  |  |  |  |  | GI50 [9]: > 100 µM; GI50 [10]: > 100 µM; GI50 [11]: > 100 µM; GI50 [12]: > 100 µM; GI50 [13]: > 100 µM; GI50 [14]: > 100 µM; GI50 [15]: > 100 µM; GI50 [16]: > 100 µM
2 | c1ccc(N2CCN(c3nc(-c4ccccn4)nc4sc5c(c34)CCCCCC5)CC2)cc1 |  |  |  |  |  |  |  |  | 42.2 | 24 | 80.5 | 17.7 | 37 | 57.5 | 57.6 | 22.4 | 21.1 | 55.8 | 10.7 | 12.6 | 
3 | c1ccc(-c2nc(N3CCOCC3)c3c4c(sc3n2)CCCCCC4)nc1 | 7.41 | 1.17 | 5.01 | 4.47 | 3.47 | 11 | 11 | 4.79 |  |  |  |  |  |  |  |  |  |  |  |  | GI50 [9]: 4.17 µM; GI50 [10]: 5.25 µM; GI50 [11]: 8.91 µM; GI50 [12]: 4.27 µM; GI50 [13]: 9.33 µM; GI50 [14]: 5.89 µM; GI50 [15]: 9.55 µM; GI50 [16]: 3.47 µM
4 | COc1ccc(N2CCN(c3nc(-c4ccncc4)nc4sc5c(c34)CCCCCC5)CC2)cc1 |  |  |  |  |  |  |  |  | 8.33 | 1.53 | 23.3 | -7.78 | 17.3 | 28.8 | 27 | 12.1 | 2.73 | 11.1 | 11.1 | 0.84 | 
5 | c1ccc(N2CCN(c3nc(-c4ccncc4)nc4sc5c(c34)CCCCCC5)CC2)cc1 |  |  |  |  |  |  |  |  | 0 | -9.11 | -3.45 | -2.96 | 1.33 | 3.42 | 11.7 | 2.4 | -4.95 | 16.1 | 1.77 | 1.97 | 
6 | CN1CCN(c2nc(-c3ccccn3)nc3sc4c(c23)CCCCCC4)CC1 |  |  |  |  |  |  |  |  | 4.93 | -1.34 | 14.1 | 1.03 | 16 | 12.4 | 24.9 | 6.82 | -11.6 | 32.8 | 10 | -3.22 | 
7 | Clc1nc(-c2ccncc2)nc2sc3c(c12)CCCCCC3 |  |  |  |  |  |  |  |  | 5.4 | -3.44 | 2.69 | 3.46 | 3.14 | 0.89 | 6.79 | -6.99 | 8.02 | 13.9 | 0.46 | -7.46 | 
8 | COc1ccc(N2CCN(c3nc(-c4ccccn4)nc4sc5c(c34)CCCCCC5)CC2)cc1 | 50.1 | 3.31 | 6.03 | 5.13 | 6.92 | 7.24 | > 100 | 5.5 |  |  |  |  |  |  |  |  |  |  |  |  | GI50 [9]: 5.37 µM; GI50 [10]: 6.31 µM; GI50 [11]: > 100 µM; GI50 [12]: 5.13 µM; GI50 [13]: 5.62 µM; GI50 [14]: 18.6 µM; GI50 [15]: 11.5 µM; GI50 [16]: 4.17 µM
9 | Clc1nc(-c2ccccn2)nc2sc3c(c12)CCCCCC3 |  |  |  |  |  |  |  |  | 32.2 | -2.34 | 15.5 | 15.5 | 17.6 | 4.46 | 57.8 | -16.9 | 77.5 | 83.6 | 1.61 | -5.16 | 
10 | c1cc(-c2nc(N3CCOCC3)c3c4c(sc3n2)CCCCCC4)ccn1 |  |  |  |  |  |  |  |  | 11.6 | -9.82 | 23.2 | -14.3 | 8.29 | 32.2 | 19.2 | 28.1 | 1.4 | 38.7 | 32.9 | 0.61 | 
11 | NNc1nc(-c2ccccn2)nc2sc3c(c12)CCCCCC3 | 12.6 | 1.02 | 6.31 | 4.9 | 5.89 | 6.61 | 14.8 | 5.13 |  |  |  |  |  |  |  |  |  |  |  |  | GI50 [9]: 5.5 µM; GI50 [10]: 6.17 µM; GI50 [11]: 7.24 µM; GI50 [12]: 6.46 µM; GI50 [13]: 5.13 µM; GI50 [14]: 12 µM; GI50 [15]: 8.51 µM; GI50 [16]: 3.8 µM
12 | NNc1nc(-c2ccncc2)nc2sc3c(c12)CCCCCC3 |  |  |  |  |  |  |  |  | 5.88 | -8.49 | 4.13 | 3.42 | 7.74 | 12.1 | 0.16 | 1.46 | -30.4 | 20.4 | 18.1 | 9.44 | 
